Experimental data from the RNAGym collection of RNA variant scans (doi:10.1126/science.aae0568).
This sample holds only a part of the variants without activity.

B1: tRNA (parent)
chain: GUUCCGUUGGCGUAAUGGUAACGCGUCUCCCUCCUAAGGAGAAGACUGCGGGUUCGAGUCCCGUACGGAACG

Variants of: B1
Test: yeast fitness relative to wild type (ratio to wild type); higher = fitter; tRNA-Arg(CCU), competitive growth, 37 C, YPD
How it was run: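 For this measurement, the tRNA-Arg(CCU) gene was varied by chemical synthesis at a 3% per-site mutation rate across 69 sites, and each variant was placed at the native genomic locus in Saccharomyces cerevisiae. The pooled strains went through a 24-hour competition in YPD at 37°C in six parallel replicates, with amplicons from start and end populations read by 100-nucleotide paired-end sequencing. Darwinian fitness relative to wild type followed from the change in each genotype's frequency. Genotypes needed ≥ 100 starting reads, and estimates < 0.5 were set to 0.5.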

Yeast fitness, 0.63:
C4A G23C A40C C55A

Yeast fitness, 0.878:
C4A G58A

Yeast fitness, 0.61:
C4A C60G

Yeast fitness, 0.609:
C4A C46G C62U
C4G A21C

Yeast fitness, 0.539:
C4G A15C C66U

Yeast fitness, 0.576:
C4A C34G C66U

Yeast fitness, 0.684:
C4A C49A

Yeast fitness, 0.884:
C4A G52A

Yeast fitness, 0.503:
C4A G18C C46G

Yeast fitness, 0.532:
C4A G12C U19C C24G A43U C61U

Yeast fitness, 0.824:
C4G A15U

Yeast fitness, 0.64:
C4A U28C

Yeast fitness, 0.649:
C4A C31A G56A

Yeast fitness, 0.758:
C4A C31G

Yeast fitness, 0.51:
C4A G9C C30A G39A

Yeast fitness, 0.717:
C4A U7A C31A C55A

Yeast fitness, 0.513:
C4A C27A G38A

Yeast fitness, 0.635:
C4G A21C G23C A36U

Yeast fitness, 0.542:
C4A C24G U28A U35C C49U

Yeast fitness, 0.971:
C4A U64C G68C

Yeast fitness, 0.508:
C4A G9C C11G A45C

Yeast fitness, ≤ 0.5:
C4G A21G A36U
C4G A14U C24U C49G G63A
C4A G18A C27U U28G C33G A36G
C4G A20C C30A C31G C34A A37G C49A A57C
C4A G10C C33U C46G U54A
C4A G10C C29G A65G
C4A G17A G18A G25A C55A
C4A G6C C22U G51C C62A
C4A U13C A20C C34A G39C A43U
C4A C33G A45G A70U
C4A U32C A40U A69U
C4A G6A U16C G38A G58C C66U
C4A C30G C31U C55A C61G G67A
C4A C33U A65C
C4A G6A C33U A43U C49G G50C C61U C66U
C4A U28G G48A C49G G50U
C4A C34G G39C
C4G A20U C29U C49U
C4G A20U C31G G51A
C4A G17C G23C A45C C66U
C4A U35C A57U
C4A G12C A21C C22G C55A C60U C62G A69C
C4A C27G C34G A37U U64A
C4G A20U C22G A37C A43C A65G
C4A U26A U32G U53A C62A G68C
C4G A14U U32C A45U C49G U64C
C4G A14G G38A G56C A70G
C4A G25A C27U U28G C33G A36G
C4A G23A A40C U53C
C4A C29G C33G A43U
C4A U32C U59G
C4A C24G A69U
C4A C30A A37C
C4A U8C U59A
C4G A15G U54A A70U
C4A G6C C55U
C4A C49U A65U
C4A G17C C22U
C4A G23A C24G C61A C66U
C4A U16C G17A G56C
C4A C11G G51C
C4A C11U C29G C34A G39C
C4A G39A G63C
C4A U32A A57G A65U
C4A G18A A20C U26G C27U C49U A69C
C4A U13G U32G C55U G63C
C4A C31G A40C
C4A G6C G10A U28A
C4A U13C U28A C34G
C4A G9C C30A G39A G58A
C4A C30G A45C C61G
C4G A14U C24U C49G
C4A G17A G41A A69U
C4G A14C G51C
C4A U7A C46U
C4A G17C G23C A57C
C4A U32C A40U C49G G68C
C4A G10A A14G C31A
C4A G9C C11G G44A C60U G67C
C4A G23A U35G C61A
C4A C33G A45G
C4A C34G G38C A70G
C4A U32A G38C U47A
C4A U16C U35G A45U G51A
C4A G10C C11U G41A A45C A65U
C4A U7A U8G
C4A U26G U53G
C4A U7C A21C C22U G50C A70U
C4A G9A A45G
C4A C22A C33A G39C
C4A G10A A36U
C4A U16A C29G U32C C55U C66U
C4A C24G A37G G50C
C4A G39C C49A
C4A G10A G23A
C4A U7A C31A U54A
C4A C30G G50A
C4A G18C C34U
C4G A15C A57U C61G
C4G A15U C33A G52C C55G
C4A U8A G18A C27U A45U
C4A C30G G41C G68A
C4A C29U G67A
C4A C34G C61A
C4A C30G C66A
C4A C24G C33G G63C
C4G A14U G23A G56C
C4A G6A C11A C22U C29U C61A G67A
C4A C31A U35C A45U
C4A U19C A42G C60G
C4G A21G A45U C49U A70C
C4A G9C C11G A21C C55U C62U G67C
C4A C29G A40U
C4A C30U G38C A42G
C4A C46G C60G
C4A U7A U35C
C4A C29U C55U G63A
C4A U32C G48C C55U
C4A G25A C29A A37G G50C C60G G63A
C4A C22G C33U A40U U59A
C4A G39C C66U
C4A U28C U47C
C4G A15U G56C
C4A C31A C33G U47A
C4G A14G G52A
C4A G23A U35C G56A
C4A G9C C30A G39A G56C
C4A C55A A69C A70U
C4A G41A A42C U59A
C4A G6C C55U G68C

Yeast fitness, 0.587:
C4A U19G A69C

Yeast fitness, 0.613:
C4A U13A G50A

Yeast fitness, 0.54:
C4A G38A G51A
C4A U8C A14U A20C U28G

Yeast fitness, 0.793:
C4A U26A U32G A65G

Yeast fitness, 0.537:
C4A C11U A37C

Yeast fitness, 0.862:
C4A C66U

Yeast fitness, 0.603:
C4A C24A A42G

Yeast fitness, 0.619:
C4G A14C A20G

Yeast fitness, 0.579:
C4G A14C G48C
C4A U8C U47C

Yeast fitness, 0.528:
C4A C22A A69U

Yeast fitness, 0.676:
C4A C60A

Yeast fitness, 0.66:
C4A C27U C66U

Yeast fitness, 0.911:
C4A C61U

Yeast fitness, 0.62:
C4A C31G A40U

Yeast fitness, 0.57:
C4A C24A G52C A57C U59A

Yeast fitness, 0.557:
C4A C29G C34G C49U

Yeast fitness, 0.738:
C4A G6A U28G A37G

Yeast fitness, 0.719:
C4G A15C

Yeast fitness, 0.655:
C4A G23A C33G

Yeast fitness, 0.632:
C4A C27U G39C

Yeast fitness, 0.558:
C4A U26G G44C G58A G68C

Yeast fitness, 0.515:
C4A G18A G25C

Yeast fitness, 0.536:
C4G A20C C31U
C4A U47A A70G

Yeast fitness, 0.56:
C4A G6A A65G
C4A U7A U13A C30A U64C

Yeast fitness, 0.562:
C4A U19A C27U

Yeast fitness, 0.73:
C4A C46A G67A

Yeast fitness, 0.74:
C4A C30A A40G

Yeast fitness, 0.65:
C4A C24U A65C

Yeast fitness, 0.546:
C4A G12A A45U

Yeast fitness, 0.605:
C4A C11A U13C

Yeast fitness, 0.71:
C4A C61G
